Test results taken from ChEMBL document CHEMBL1122273, “5-sulfamoylorthanilic acids, a sulfonamide series with salidiuretic activity” (J Med Chem, 1983).

Experiments:
Rattus norvegicus [1] = species on record: Rattus norvegicus; test: Saluretic activity in the rat measured as concentration of K+ in urine; type: functional
Summary of the method: (§1)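 Rats deprived of food 24 h, water ad libitum, dosed 50 mg/kg by stomach tube as suspension in 2% starch, no extra water load. Groups of three in diuresis funnels; urine over first 5 h collected. Na⁺ and K⁺ by flame photometry, Cl⁻ argentometrically; expressed as mequiv/kg.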

Canis familiaris [2] = test: Saluretic activity in the dog measured as concentration of Na+ in urinary excretion (2 animals/dose) at (dose 1.56 mg/Kg, perorally); type: functional, Canis lupus familiaris, Urine
Summary of the method: (§2)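 Male beagles trained to rest on a table and to accept stomach tube and catheter. Food withdrawn 24 h before, tap water ad libitum. Bladder emptied by catheter, then 20 mL/kg tap water by stomach tube. Catheterized hourly up to 8 h with 4 mL/kg water orally each time; first 2 h urine served as control. Oral dosing after second catheterization. Pooled 1–6 h urine; Na⁺/K⁺ by flame photometry, Cl⁻ argentometrically.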

Rattus norvegicus [3] = species on record: Rattus norvegicus; test: Saluretic activity in the rat measured as concentration of Na+ in urine; type: functional; summary of the method: as §1
Rattus norvegicus [4] = species on record: Rattus norvegicus; test: Saluretic activity in the rat measured as concentration of chloride in urine; type: functional; summary of the method: as §1
Canis familiaris [5] = test: Salidiuretic activity in the dog measured as concentration of Cl - in urinary excretion (2 animals/dose) at (dose 1.56 mg/Kg, perorally); type: functional, Canis lupus familiaris, Urine
Summary of the method: (§3)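 Male beagles trained to the procedures, food withdrawn 24 h before, tap water ad libitum. Bladder emptied by catheter, then 20 mL/kg tap water by stomach tube, plus 4 mL/kg orally at each hourly catheterization up to 8 h. The first 2 h of urine served as control. Compound given orally after the second catheterization. Urine from 1–6 h post-dose pooled; Na⁺ and K⁺ by flame photometry, Cl⁻ argentometrically, in mequiv/kg.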

Canis familiaris [6] = test: Salidiuretic activity in the dog measured as concentration of K+ in urinary excretion (2 animals/dose) at (dose 1.56 mg/Kg, perorally); type: functional, Canis lupus familiaris, Urine; summary of the method: as §3
Canis familiaris [7] = test: Diuretic activity in the dog (2 animals/dose) at (dose 1.56 mg/Kg), when administered perorally; type: functional, Canis lupus familiaris, Urine
Summary of the method: (§4)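 Trained male beagles, fasted 24 h with tap water ad libitum. Bladder emptied by catheter, then 20 mL/kg tap water by stomach tube, with 4 mL/kg water at each hourly catheterization up to 8 h. The first 2 h of urine served as control. Oral dosing came after the second catheterization, and 1–6 h urine was pooled. Na⁺ and K⁺ were measured by flame photometry, Cl⁻ argentometrically, in mequiv/kg.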

Rattus norvegicus [8] = species on record: Rattus norvegicus; test: Diuretic activity in the rats, determined by a modified Lipschitz test; type: functional, Urine
Summary of the method: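 Modified Lipschitz test: rats deprived of water 24 h, grouped in threes of similar weight in diuresis funnels. Oral dose of 50 mg/kg, suspended in 2% starch solution, by stomach tube.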

Canis familiaris [9] = test: Sailuric activity in the dog measured as concentration of Cl - in urinary excretion (2 animals/dose) at (dose 0.78 mg/Kg, po); type: functional, Canis lupus familiaris, Urine; summary of the method: as §4
Canis familiaris [10] = test: Diuretic activity in the dog (2 animals/dose) at (dose 6.25 mg/Kg), when administered perorally; type: functional, Canis lupus familiaris, Urine; summary of the method: as §4
Rattus norvegicus [11] = species on record: Rattus norvegicus; test: Effect on (GFR) glomerular filtration rate in rats was evaluated
Canis familiaris [12] = test: Sailuric activity in the dog measured as concentration of K+ in urinary excretion (2 animals/dose) at (dose 6.25 mg/Kg, po); type: functional, Canis lupus familiaris, Urine; summary of the method: as §3
Canis familiaris [13] = test: Sailuric activity in the dog measured as concentration of Na+ in urinary excretion (2 animals/dose) at (dose 6.25 mg/Kg, po); type: functional, Canis lupus familiaris, Urine; summary of the method: as §3
Rattus norvegicus [14] = species on record: Rattus norvegicus; test: Effect on Urine flow in rats was evaluated
Canis familiaris [15] = test: Sailuric activity in the dog measured as concentration of Cl - in urinary excretion (2 animals/dose) at (dose 6.25 mg/Kg, po); type: functional, Canis lupus familiaris, Urine; summary of the method: as §3
Canis familiaris [16] = test: Sailuric activity in the dog measured as concentration of K+ in urinary excretion (2 animals/dose) at (dose 0.78 mg/Kg, po); type: functional, Canis lupus familiaris, Urine; summary of the method: as §3
Canis familiaris [17] = test: Sailuric activity in the dog measured as concentration of Na+ in urinary excretion (2 animals/dose) at (dose 0.78 mg/Kg, po); type: functional, Canis lupus familiaris, Urine; summary of the method: as §3
[18] = It is the ratio, measured as saluretic activity in the dog as concentration of Na+ in urinary excretion (dose 1.56 mg/Kg, po) to that of K; type: functional, Urine; summary of the method: as §4
Canis familiaris [19] = test: Saluretic activity in the dog measured as concentration of Cl - in urinary excretion (2 animals/dose) at (dose mg/Kg, po); type: functional, Canis lupus familiaris, Urine; summary of the method: as §3
Canis familiaris [20] = test: Saluretic activity in the dog measured as concentration of Na+ in urinary excretion (2 animals/dose) at (dose 1.56 mg/Kg, po); type: functional, Canis lupus familiaris, Urine; summary of the method: as §2
[21] = It is the ratio, measured as saluretic activity in the dog as concentration of Cl- in urinary excretion (dose 1.56 mg/Kg, po) to that of (Na+)+(K+); type: functional, Urine; summary of the method: as §4
Canis familiaris [22] = test: Saluretic activity in the dog measured as concentration of K+ in urinary excretion (2 animals/dose) at (dose 1.56 mg/Kg, po); type: functional, Canis lupus familiaris, Urine; summary of the method: as §2

NS(=O)(=O)c1cc(S(=O)(=O)[O-])c(NCCc2ccco2)cc1Cl.[Na+]
Saluretic activity (Rattus norvegicus [1]): 1.8 m equiv 5hr-1 kg-1
Saluretic activity (Canis familiaris [2]): 0.56 m equiv 6hr-1 kg-1
Saluretic activity (Rattus norvegicus [3]): 4.6 m equiv 5hr-1 kg-1
Saluretic activity (Rattus norvegicus [4]): 6.1 m equiv 5hr-1 kg-1
Saldiuretic activity (Canis familiaris [5]): 0.76 m equiv 6hr-1 kg-1
Saldiuretic activity (Canis familiaris [6]): 0.15 m equiv 6hr-1 kg-1
Diuretic activity (Canis familiaris [7]): 29.3 ml kg-1 6hr-1
Diuretic activity (Rattus norvegicus [8]): 1.9 mL/kg

NS(=O)(=O)c1cc(C(=O)O)c(NCc2ccco2)cc1Cl [FUROSEMIDE]
Saluretic activity (Rattus norvegicus [1]): 2.6 m equiv 5hr-1 kg-1
Saluretic activity (Canis familiaris [9]): 1.85 m equiv 6hr-1 kg-1
Diuretic activity (Canis familiaris [10]): 69 ml kg-1 6hr-1
GFR (Rattus norvegicus [11]): 8.82 mL/min/kg
Saluretic activity (Canis familiaris [12]): 1.26 m equiv 6hr-1 kg-1
Saluretic activity (Canis familiaris [13]): 5.54 m equiv 6hr-1 kg-1
Saluretic activity (Rattus norvegicus [3]): 4.8 m equiv 5hr-1 kg-1
Saluretic activity (Rattus norvegicus [4]): 7.2 m equiv 5hr-1 kg-1
Volume (Rattus norvegicus [14]): 0.998 mL/min/kg
Saluretic activity (Canis familiaris [15]): 6.27 m equiv 6hr-1 kg-1
Saldiuretic activity (Canis familiaris [16]): 0.5 m equiv 6hr-1 kg-1
Diuretic activity (Rattus norvegicus [8]): 4.9 mL/kg
Saluretic activity (Canis familiaris [17]): 1.37 m equiv 6hr-1 kg-1

NS(=O)(=O)c1cc(S(=O)(=O)[O-])c(NCc2ccco2)cc1[S+]([O-])c1ccccc1.[K+] (stereo unspecified)
Ratio [18]: 1.8
Saluretic activity (Rattus norvegicus [1]): 1.5 m equiv 5hr-1 kg-1
Saldiuretic activity (Canis familiaris [19]): 1.27 m equiv 6hr-1 kg-1
Saluretic activity (Rattus norvegicus [3]): 0.8 m equiv 5hr-1 kg-1
Saluretic activity (Rattus norvegicus [4]): 1.7 m equiv 5hr-1 kg-1
Saluretic activity (Canis familiaris [20]): 0.59 m equiv 6hr-1 kg-1
Ratio [21]: 1.3
Saldiuretic activity (Canis familiaris [22]): 0.33 m equiv 6hr-1 kg-1
Diuretic activity (Canis familiaris [7]): 48.4 ml kg-1 6hr-1
Diuretic activity (Rattus norvegicus [8]): 0.8 mL/kg
